According to the EternaBench riboswitch data:

Test system: MS2 coat protein
Test: apparent Kd, MS2 coat protein; higher = weaker binding; RNA-MaP array; FMN 200 µM where present
Outline: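 Stalled E. coli RNA polymerase transcribed each design on Illumina sequencing-chip clusters. The clusters were titrated with SNAP-549-labelled MS2 coat protein, starting at 0.7 or 1.5 nM and doubling up to 3 µM, first without ligand and then with constant ligand, in 100 mM Tris-HCl pH 7.5, 80 mM KCl, 4 mM MgCl2, BSA, DTT, yeast tRNA and Tween-20. Green signal was normalised to red-channel RNA signal and to the control-cluster median Fmax. The apparent Kd is the median of filtered binding-curve fits made for each cluster.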

[1] = designed as: OFF switch for flavin mononucleotide, no ligand
[2] = ligand present: flavin mononucleotide, designed as: OFF switch for flavin mononucleotide
[3] = designed as: ON switch for flavin mononucleotide, no ligand
[4] = ligand present: flavin mononucleotide, designed as: ON switch for flavin mononucleotide

Sequence | apparent Kd [1] [nM] | apparent Kd [2] [nM] | apparent Kd [3] [nM] | apparent Kd [4] [nM]
AUCAGCUCGUCAGGAUAUACGUCACUGCGUCAGCAGUGUGGUAAGAUCACAUGAGGAUCACCCAUGUAGAAGGGACGAGCUAAU | 13.7 | 334 | – | –
UAAUUGUGAGGAUAUUCGUAGUACACGGAGACGUGUAUUACGGAGAAGGCACAUGAGGAUCACCCAUGUUCCUU | 18.2 | 89.4 | – | –
CAGUACUGAGGAUAUACAUGAGGAUCACCCAUGUGUUCCAGCUAGGAAACUAGCAAUUGUAGAAGGCAGUACUG | 59.2 | 428 | – | –
GCAUCUCUAUUAGAACCGAUACGAACAUGAGGAUCACCCAUGUAGGAUAUGCUAAAAGUUGUGUUGCAGAAGGACAUUUAAUGC | 9.49 | 8.64 | – | –
AAUAAACAUGAGGAUCACCCAUGUCAGGAUAUGCGUCUAUCCUUAUUGCAUAGAUACGGCAGAAGGGACUAAUG | 31.9 | 56.9 | – | –
CGGGUCUGAGGAUAUCCAUCUUCAUACAUGAGGAUCACCCAUGUUCACCCUUGGGUUCCCGGAGAAGGCAGUUUUC | 65 | 67.8 | – | –
CAGCGAUAGCUGAACAAUCUAUCUGAGGAUAUUCAUAUAAACAUGAGGAUCACCCAUGUAAAUUGGGAGAAGGCAGAUAGAUUG | – | – | 18 | 5.06
AAGUCUGUACGAGGAUAUCAGUUGUAUCUAAAUUCAACAUGAGGAUCACCCAUGUUGCAAUAGGGUGAGAAGGCGUGUGGGCAA | – | – | 70.1 | 21.6
UAACAUGUCCGAGGAUAUCUGGAAACAUUUUCAAGAGAAGGCGGACAUGAGGAUCACCCAUGUCUCUCCUCAUCAACUACAAAU | 8.61 | 57.5 | – | –
AGUAGAUCAGGAUAUACGUGAAAGGUCAAAGUGUCACUACUACAUGAGGAUCACCCAUGUAGAAGGGAUCUACA | 16.4 | 29.3 | – | –
AUUAAUUAAUUAAUACAUGAGGAUCACCCAUGUAAUAAGAUCUAGGAUAUCAGCUCGAAUAGAGCUGAGAAGGAGAUCACAUGU | – | – | 43.4 | 35.3
CCAGCAAAUGUAAGGAUAUGCUGGUCCUUGGAUCAGCAGAAGGUACAUGAGGAUCACCCAUGUCGUGGAGCUGG | 29.4 | 160 | – | –
GCCAUCGUAUGAGGAUAUGACACCGAAACGGUGUCAGAAGGCAUGUCGAUAGACAUGAGGAUCACCCAUGUAUUAACGAUGGCA | – | – | 740 | 94.2
UGGACCGAGCUGUCGGUUGGCUCUUAGGAUAUGACAUGAGGAUCACCCAUGUGGGAUCUAAAUUGUCAGAAGGAGGGUUCUGGG | 48.3 | 40.3 | – | –
AAUAAACUCACAGGAUAUAGCAGAGGUCGCGUGAACUUACAGACGACUAUGCUAGAAGGGUGACCACAUGAGGAUCACCCAUGU | – | – | 869 | 149
AGCAUCUGAGGAUAUACUGGGUAUGGAAGGCGAAGGGCCAGACAUGAGGAUCACCCAUGUAGAAGGCAGUUUGC | 79.3 | 32.9 | – | –
UCCUACAUCGGAGGAUAUCAUGUGUAAACAUGAGGAUCACCCAUGUCGUACGAUAGUACGGAGAUUGAGAAGGCCGAUGUAGGU | – | – | 93.9 | 17.3
GACUUGUCAGGAUAUCUUACAUAAACAUCGUAGUUACAAUUGGAGAAGGGACAUGAGGAUCACCCAUGUUUGCG | 25.1 | 29.3 | – | –
GGGUACAUCGGAGGAUAUCAUGUAAAUACAUGAGGAUCACCCAUGUCGAUGGAGACAUCGGAGAUUGAGAAGGCCGAUGCACCG | – | – | 203 | 8.97
GGAAGACAAAGUCUUCCAUUACGAACAUGAGGAUCACCCAUGUAGGAUAUGCUUCUCAAAGAGAAGCAGAAGGACAUGUGUCUU | 26.6 | 134 | – | –
GUUGGGUGUCAUGUCGCACAUGAGGAUCACCCAUGUAGGAGGUAGGAUAUCCACGAGAAACAAGCGGAGAAGGGCCAUUAGCGU | 27.9 | 31.3 | – | –
ACAUGAGGAUCACCCAUGUAUACAUAGGAUAUUGGUGAUCAGGCAUGUUUUACAGGAUAUGUCUGCGAGAAGGAUGCAAGUUGU | – | – | 633 | 346
UUGUUACAUGAGGAUCACCCAUGUGAGGAUAUGGCCCGCCCGGCGUGAGCUGGUUUUGUCAGAAGGCGCGUGGG | 111 | 159 | – | –
GUAGCUAGUAAAGGAUAUUAGUGUGUGUAAUAUUGAGAAGGUUACAUGAGGAUCACCCAUGUGAUCAAUCACUGUUAAGGUUGC | 6.29 | 6.33 | – | –
ACAUGAGGAUCACCCAUGUUCACAUAGGAUAUUGAUUAUAUUGGUUUAAGAAUAGUAAUUGACCUCAAGAAGGAUGCCUGAUCU | – | – | 15.3 | 12.2
GAACUGAAGCAUAGCUUUAGUCGUACAUGAGGAUCACCCAUGUAGGAUAUGGUAGGCUUAGCUUACUAGAAGGAUAGAGUGAUC | 140 | 66.8 | – | –
UUGUUAGGGAGAGGAUAUUGACAUGAGGAUCACCCAUGUAUUUGGGAGUGUUUACUGAAUUCUCACGAGAAGGCUUACAAAUUU | 584 | 534 | – | –
GUUCUUCCUGUGAGGAUAUCCAUGUUUCGGUUUGUGGAGAAGGUACAUGAGGAUCACCCAUGUCACCCGCGUUU | 14.1 | 15.8 | – | –

Sequence | apparent Kd [1] [nM] | apparent Kd [2] [nM] | apparent Kd [3] [nM] | apparent Kd [4] [nM]
CUGGUUGUCGAGGAUAUGUCCCGGCUCGCUGUCGCAGAAGGCGACACAUGAGGAUCACCCAUGUCGGUUCGCGU | 34.6 | 30.5 | – | –
CGAUAAUAUAGUUAUCCGUAACGGACAUGAGGAUCACCCAUGUAGGAUAUGUUACUCAACGAGUAACAGAAGGACAUGAGUCUU | 14.8 | 109 | – | –
UUUAUUUAGGCAGGAUAUACAUGUAUAUAUAUUUUUUUAUAUAUUAUUACAUGAGGAUCACCCAUGUAGAAGGGCCUUAUUAUA | 75.6 | 89.1 | – | –
AAAAAGGCAGGAUAUACAUGAGGAUCACCCAUGUAAAGAAAAGAAAGAUCCAAAGAAAGUAGAAGGGCCAAAAA | 74.8 | 286 | – | –
GUCAGCUCGUGAGGAUAUACAACACUGCUUCGGCACUGUAUUAAGAUCACAUGAGGAUCACCCAUGUAGAAGGCACGAGCUGAU | 8.62 | 104 | – | –
CCGUCACAUGAGGAUCACCCAUGUCAGGAUAUCUAUCAUAGCAUCGAAAGAUGCGGGUAGAGAAGGGACUAUCC | – | 22.6 | – | –
AUCAGCUGGUCAGGAUAUACAUCACUGCUUCGGCAGUGUAUUAAGAUCACAUGAGGAUCACCCAUGUAGAAGGGACCAGCUGAU | 30.3 | 341 | – | –
UCGACCAGCGCCAGUCAAACAUGAGGAUCACCCAUGUACUCCAGAAGGCCGCCCAAGAACGGAGUGGAGGAUAUGGAGGUUCUC | – | – | 43.2 | 36.7
GGUGGCUUCACAGGAUAUCCCGAGCCAAACAUGAGGAUCACCCAUGUGCUGGUAUUAAAAUUUGCGGAGAAGGGUGGUUCACGU | – | – | 154 | 74.1
CGCAAGUCAGGAUAUUCGACUGGUCCAUCUGUGGAUUUGUAGGAGAAGGGACAUGAGGAUCACCCAUGUUUGUU | 30.6 | 23.9 | – | –
CAGGAAAUAGAGGAUAUAGGAGUCGAUAGACUCCUAGAAGGCUAUACAUGAGGAUCACCCAUGUGUCCUACCUG | 16.7 | 43 | – | –
GUGCCUAACUAGAAGGCCCAAUGCAAAGCAUAGGGAGGAUAUGGGUUUAAUAAAUAAACAUGAGGAUCACCCAUGUGGCACAAA | – | – | 45.5 | 10.1
CCAUGCAUAGCGAUAUGAUCGAGAGAUCAUGUCGCUAAAUUUAGAAGGACAUGAGGAUCACCCAUGUAGGAUAUGGGAGCAUGG | – | – | 11.7 | 8.26
UAAAGUUAAGGAGGAUAUUACAUGAGGAUCACCCAUGUAAUGGGCUCGGUGUAAGAAGGCCUUGAGUCGAAGUUUCGGAUGAGG | 9.55 | 21.4 | – | –
AAAAAGAUAGGAUAUACAUGAAAAAAAAAAAAAAAAAAAAGACAUGAGGAUCACCCAUGUAGAAGGGUCAAAAA | 133 | 124 | – | –
GCGAUUGCGUAGAAGGUACAAUAUAUUUCAUUGUAAGGAUAUACUUACAUGAGGAUCACCCAUGUUAAAGGAUUUAGCAAUCGC | – | – | 12.4 | 10.3
GUGCCUAACUAGAAGGCCGUAUGCAAAGCAUACGGAGGAUAUGGGUUCCGGAAACGGACAUGAGGAUCACCCAUGUGGCACAAA | – | – | 80.4 | 10.6
CAUUAUGUUGAGGAUAUGCACCGGCUCACUGACGCAGAAGGCGACACAUGAGGAUCACCCAUGUCAGUUCGCGA | 15.5 | 15.8 | – | –
GGAUAGGACAAAGGAUAUACGUGCUAGAGAUACUAGCAAAAUUUCCUCACAUGAGGAUCACCCAUGUAGAAGGCUGUCCUAUCG | 6.93 | 14.7 | – | –
AGUUAAUAUCGAGGAUAUGUCUAGACACAUGAGGAUCACCCAUGUAUGUGUAUAGAAGGCGAUAUUAACAGCAUGUUACAUGCU | – | – | 42.9 | 16.4
AAUAGACAUGAGGAUCACCCAUGUGUAUAUGGGAGAGGAUAUACGGGACACAAGGGCGGAGUAGAAGGCUCGAGAC | – | – | 149 | 146
GCAUGUAAGCAGAAGGGCAGACAUUUUGAUGCUGCAGGAUAUGCAGAAUCAUAUCCACAUGAUAACAUGAGGAUCACCCAUGUA | 19.9 | 24.3 | – | –
AUAUGAUAGAUAGGAUAUACAUUGGAUUUAAAAGUAGAAGGAUCAAGUGGGAAAUGAACAUGAGGAUCACCCAUGUAAUAGGAU | – | – | 107 | 78.2
UGUGUCUGUAGAGGAUAUCCGAGCGUUCGGCGAGGAGAAGGCUGCAACACAUGAGGAUCACCCAUGUAGGUUGUGUCUCCCUAC | 10.9 | 32.2 | – | –
GGAUAGGACAGAGGAUAUACGUGCUAGAGAUACUAGCAAAAUUUGCUCACAUGAGGAUCACCCAUGUAGAAGGCUGUCCUAUCG | 5.31 | 19.7 | – | –
UUAUUUAGUGUGAGGAUAUGCUGGUCCAUAGAUCAGCAGAAGGCACAUGAGGAUCACCCAUGUAAUAUAUUAAU | 26.5 | 202 | – | –
GCCAUCGCAUGAGGAUAUGGCACCGUUUCGGUGCCAGAAGGCAUGUCAAAUGACAUGAGGAUCACCCAUGUAGUUAAGGUGGCA | – | – | 225 | 14.9
